ChEMBL document CHEMBL1152230, “Synthesis of (3,4-dimethoxyphenoxy)alkylamino acetamides as orexin-2 receptor antagonists” (Bioorg Med Chem Lett, 2008)
Active and inactive are the calls of the source. No cut-off for these calls is given here.

Assays:
[1] = target: T1, Orexin receptor type 2 (Homo sapiens) (UniProt O43614); experiment: Agonist activity at human OX2 receptor expressed in HEK293 cells assessed as effect on human orexin-A-stimulated calcium release by FLIPR assay; assay type: functional, cell-based
T1 sequence (whole entry): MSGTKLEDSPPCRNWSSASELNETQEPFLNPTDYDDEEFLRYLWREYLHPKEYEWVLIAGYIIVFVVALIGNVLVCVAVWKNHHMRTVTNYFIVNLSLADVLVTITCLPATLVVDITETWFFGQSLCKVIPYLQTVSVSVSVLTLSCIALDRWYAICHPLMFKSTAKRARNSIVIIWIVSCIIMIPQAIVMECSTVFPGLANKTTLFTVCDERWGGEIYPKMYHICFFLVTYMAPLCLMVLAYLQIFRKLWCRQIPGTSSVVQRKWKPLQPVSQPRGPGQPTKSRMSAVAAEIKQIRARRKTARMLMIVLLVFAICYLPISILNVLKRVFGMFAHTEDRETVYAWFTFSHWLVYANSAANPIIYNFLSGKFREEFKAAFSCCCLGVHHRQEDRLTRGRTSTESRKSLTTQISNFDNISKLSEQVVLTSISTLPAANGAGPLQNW

Orexin receptor type 2 = target: T2, Orexin receptor type 2 (Homo sapiens, UniProt O43614); experiment: Antagonist activity at human OX2 receptor expressed in HEK293 cells assessed as inhibition of human orexin-A-stimulated calcium release by FLIPR assay; assay type: functional, cell-based
T2 sequence (O43614 whole entry): T1 sequence (whole entry)
Summary of the method: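 HEK293/OX2-R cells, 20,000/well, were grown 24 h at 37 °C. They were loaded with Calcium 3 no-wash dye in HBSS/20 mM HEPES pH 7.5/BSA with 2.5 mM probenecid final, for 30 min at 37 °C, then 30-90 min at room temperature. FLIPR fluorescence was read for 125 s.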

SMILES	Activity [1]	IC50 (Orexin receptor type 2; read-out: IC50)	IC50 (Orexin receptor type 2; read-out: pIC50 (converted))
COc1ccc(OCCN(CC(=O)NCc2ccccc2)Cc2ccc(F)cc2)cc1OC	inactive	< 30 nM	19.5 nM
COc1ccc(OCCN(CC(=O)NCC(C)C)Cc2cccs2)cc1OC	inactive	–	324 nM
COc1ccc(OCCCN(CC(=O)NCc2ccccc2)Cc2ccccc2)cc1OC	inactive	–	51.3 nM
COc1ccc(OCCCN(CC(=O)NCc2ccccc2)Cc2ccc(F)c(F)c2)cc1OC	inactive	–	107 nM
COc1ccc(OCCN(CC(=O)NCc2ccccc2)Cc2ccc(F)c(F)c2)cc1OC	inactive	< 30 nM	18.6 nM
COc1ccc(OCCN(CC(=O)NCc2ccccc2Cl)Cc2ccc(F)cc2)cc1OC	inactive	–	138 nM
COc1ccc(OCCN(CC(=O)NCC(C)C)Cc2ccc(F)cc2)cc1OC	inactive	–	562 nM
COc1ccc(OCCN(CC(=O)NCC(C)C)Cc2ccc(F)c(F)c2)cc1OC	inactive	–	229 nM
COc1ccc(OCCN(CC(=O)NCc2ccccc2Cl)Cc2cccs2)cc1OC	inactive	–	195 nM

Continued, values first:

Activity [1]	IC50 (Orexin receptor type 2; read-out: IC50)	IC50 (Orexin receptor type 2; read-out: pIC50 (converted))	SMILES
inactive	< 30 nM	25.1 nM	COc1ccc(OCCN(CC(=O)NCc2ccccc2)Cc2ccccc2)cc1OC
inactive	–	151 nM	COc1ccc(OCCN(CC(=O)NCc2ccccc2Cl)Cc2ccccc2)cc1OC
inactive	–	132 nM	COc1ccc(OCCCN(CC(=O)NCc2ccccc2)Cc2cccs2)cc1OC
inactive	–	81.3 nM	COc1ccc(OCCN(CC(=O)NCc2ccccc2Cl)Cc2ccc(F)c(F)c2)cc1OC
inactive	–	302 nM	COc1ccc(OCCN(CC(=O)NCC(C)C)Cc2ccccc2)cc1OC
inactive	–	110 nM	COc1ccc(OCCN(CC(=O)NCc2ccccc2)Cc2cccs2)cc1OC
